# In PMC4306527 (Journal of medicinal chemistry, 2014):
# “And” between values parts separate entries of the source, which are not always exact repeats. Equal entries are not always repeated.
# Assays:
# rats [1] = conditions: sc, data published previously; cited from earlier work
# hCB2 receptor = hCB2 receptor (Homo sapiens, UniProt P34972); assay: Radioligand competition binding, human CB2 in HEK293 membranes, [3H]CP-55,940
# mCB2 receptor = mCB2 receptor (Mus musculus, UniProt P47936); assay: Radioligand competition binding, mouse CB2 in HEK293 membranes, [3H]CP-55,940
# mCB2 receptor, sequence (P47936 whole entry): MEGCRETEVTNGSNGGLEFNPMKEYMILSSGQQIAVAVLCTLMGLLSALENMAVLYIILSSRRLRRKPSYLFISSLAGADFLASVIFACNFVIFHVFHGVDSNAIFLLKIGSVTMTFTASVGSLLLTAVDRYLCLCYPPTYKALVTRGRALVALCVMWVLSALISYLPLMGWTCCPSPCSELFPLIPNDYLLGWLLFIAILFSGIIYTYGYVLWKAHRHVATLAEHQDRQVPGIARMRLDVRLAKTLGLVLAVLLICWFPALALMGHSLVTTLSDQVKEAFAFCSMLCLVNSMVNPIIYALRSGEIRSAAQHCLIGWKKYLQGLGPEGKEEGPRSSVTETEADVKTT
# [2] = biological target: rCB1 receptor (rat brain membranes) (Rattus norvegicus, UniProt P20272); assay: Radioligand competition binding, rat brain CB1, [3H]CP-55,940
# rCB1 receptor (rat brain membranes), sequence (P20272 whole entry): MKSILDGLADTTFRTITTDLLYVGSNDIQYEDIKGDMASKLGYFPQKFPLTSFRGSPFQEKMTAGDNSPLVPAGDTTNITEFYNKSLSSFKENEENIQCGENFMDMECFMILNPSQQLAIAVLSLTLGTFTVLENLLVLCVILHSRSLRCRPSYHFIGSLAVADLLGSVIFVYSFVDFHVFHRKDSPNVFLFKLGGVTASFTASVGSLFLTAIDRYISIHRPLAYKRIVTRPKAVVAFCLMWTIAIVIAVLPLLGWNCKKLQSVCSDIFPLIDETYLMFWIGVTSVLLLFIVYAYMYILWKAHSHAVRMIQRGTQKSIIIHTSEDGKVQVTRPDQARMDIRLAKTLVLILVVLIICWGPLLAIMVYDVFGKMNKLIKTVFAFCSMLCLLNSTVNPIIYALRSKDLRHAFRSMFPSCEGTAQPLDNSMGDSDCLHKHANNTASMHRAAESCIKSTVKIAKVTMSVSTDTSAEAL
# male CD-1 mice = assay: Tail-flick withdrawal; assay type: in vivo, mouse; conditions: 0.3 and 1.0 mg/kg ip, descending phase 180 and 360 min
# rats [3] = assay: Hypothermia testing in rats; assay type: in vivo, rat
# Method in brief: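 Female Sprague–Dawley rats (250–350 g, n = 6/group), reused with ≥5 days between sessions. Test compound was dissolved in 20% ethanol/20% alkamuls/60% saline, then diluted with saline. Temperature was taken by a thermistor probe at 6 cm depth in minimally restrained, isolated rats. Two baselines 15 min apart; injected after the second; read every 30 min to 3 h, then hourly to 6 h. ED50 = dose lowering temperature 3 °C.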
# mouse plasma esterases = assay: In vitro plasma stability toward mouse plasma esterases; assay type: in vitro ADME; conditions: 200 μM in mouse plasma, 37 °C; Stable = no observable hydrolysis within 5 h
# Method in brief: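 Test compound at 200 μM in mouse plasma, incubated at 37 °C with 100 rpm shaking. Samples taken at various time points were diluted 1:4 in acetonitrile and centrifuged to remove protein. Supernatant was analysed by HPLC on a C18 column. Half-life came from an exponential decay fit.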
# hCB2 receptor, sequence (P34972 whole entry): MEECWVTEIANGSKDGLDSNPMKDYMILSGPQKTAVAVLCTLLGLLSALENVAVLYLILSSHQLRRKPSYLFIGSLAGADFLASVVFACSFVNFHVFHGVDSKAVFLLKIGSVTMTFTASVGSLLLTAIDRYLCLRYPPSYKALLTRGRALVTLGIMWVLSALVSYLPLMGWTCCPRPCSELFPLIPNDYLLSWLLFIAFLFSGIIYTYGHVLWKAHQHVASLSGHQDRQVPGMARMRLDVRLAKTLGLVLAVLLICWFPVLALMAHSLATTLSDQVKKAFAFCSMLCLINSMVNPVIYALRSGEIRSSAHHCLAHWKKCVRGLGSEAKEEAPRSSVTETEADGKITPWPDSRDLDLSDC
smiles,measurement,setting,value
"CCCCCCC(C)(C)c1cc(O)c2c(c1)OC(C)(C)[C@@H]1CC=C(C)C[C@@H]21 [(−)-Δ^8-THC-DMH, (−)-Δ^8-THC-dimethylheptyl]",ED50 (dose required to reduce temperature by 3 °C),rats [1],0.29 mg/kg
"CCOC(=O)C(C)(C)c1cc(O)c2c(c1)OC(C)(C)[C@@H]1CC=C(C)C[C@@H]21 [Compound 8b, 2-[(6aR,10aR)-6a,7,10,10a-Tetrahydro-1-hydroxy-6,6,9-trimethyl-6H-dibenzo[b,d]pyran-3-yl]-2-methyl-propanoic Acid Ethyl Ester]",fold higher binding affinity for hCB2 compared to (−)-Δ^8-THC,hCB2 receptor,24 fold
same,fold higher binding affinity for mCB2 compared to (−)-Δ^8-THC,mCB2 receptor,78 fold
"CC1=CC[C@@H]2[C@@H](C1)c1c(O)cc(C(C)(C)C(=O)OCCCCn3ccnc3)cc1OC2(C)C [Compound 9d, 2-[(6aR,10aR)-6a,7,10,10a-Tetrahydro-1-hydroxy-6,6,9-trimethyl-6H-dibenzo[b,d]pyran-3-yl]-2-methyl-propanoic Acid 4-(1H-Imidazol-1-yl)butyl Ester]",fold reduction of CB1 affinity relative to 10b,[2],~ 8 fold
"CC1=CC[C@@H]2[C@@H](C1)c1c(O)cc(C(C)(C)C(=O)OCCCC#N)cc1OC2(C)C [Compound 10a, 2-[(6aR,10aR)-6a,7,10,10a-Tetrahydro-1-hydroxy-6,6,9-trimethyl-6H-dibenzo[b,d]pyran-3-yl]-2-methyl-propanoic Acid 3-Cyano-propyl Ester]",offset of the analgesia effect compared to 2b,male CD-1 mice,significantly faster
same,reduction of body temperature,"rats [3]; 0.1 mg/kg sc, from average baseline of 37.8 ± 0.1 °C",4.5 ± 0.5 °C
same,fold more potent than (−)-Δ^8-THC-DMH and/or 2b,rats [3]; hypothermia,8–10 fold and 10 fold
"CCCCCNC(=O)C(C)(C)c1cc(O)c2c(c1)OC(C)(C)[C@@H]1CC=C(C)C[C@@H]21 [Compound 18, 2-[(6aR,10aR)-6a,7,10,10a-Tetrahydro-1-hydroxy-6,6,9-trimethyl-6H-dibenzo[b,d]pyran-3-yl]-2-methyl-N-pentylpropanamide]",mouse plasma t1/2,mouse plasma esterases,Stable ^e
